pIC50: −log10 of the molar value. Active and inactive are the calls of the source. No cut-off for these calls is given here.
Key:
[1] = Cytotoxicity against human […] cells after 24 hrs by MTT assay; type: functional, cell-based
In short: (§1)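 MTT assay in RPMI 1640 with 10% fetal calf serum, 2 mM L-glutamine and […]. Log-phase cells seeded, attached 24 h at 37 °C and 5% CO₂, then treated at 0–100 μM. Compounds dissolved in DMSO (1 mg/mL stock), DMSO below 0.1% in wells. Five wells per concentration, triplicate experiments. Blank-corrected OD taken as % of untreated growth, IC50 = 50% inhibition.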

[2] = test system: HepG2; assay: Cytotoxicity against human HepG2 cells after 24 hrs by MTT assay; type: functional, cell-based; in short: as §1
[3] = test system: K562; assay: Cytotoxicity against human K562 cells after 24 hrs by MTT assay; type: functional, cell-based; in short: as §1
[4] = test system: HeLa; assay: Cytotoxicity against human HeLa cells after 24 hrs by MTT assay; type: functional, cell-based; in short: as §1
[5] = test system: HeLa; assay: Induction of apoptosis in human HeLa cells at 3 uM after 24 hrs by FITC/AnnexinV-based flow cytometric analysis (reference value: 0.98%); type: functional
[6] = test system: HeLa; assay: Cell cycle arrest in human HeLa cells assessed as accumulation in subG1 phase after 36 hrs by PI-staining based flow cytometric analysis; type: functional
In short: (§2)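 HeLa cells (1 × 10⁵) exposed 36 h to 0, 0.375, 1.5 or 3 μM; washed twice in ice-cold PBS, harvested and fixed. Then RNase A (0.1 mg/mL, 37 °C, 30 min) and propidium iodide staining (30 min on ice, dark). Flow cytometry gave sub-G1, G1, S and G2 fractions, compared with untreated cultures.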

[7] = test system: HeLa; assay: Cell cycle arrest in human HeLa cells assessed as accumulation in G1 phase at 1.5 uM after 36 hrs by PI-staining based flow cytometric analysis (reference value: 47.36%); type: functional; in short: as §2
[8] = test system: HeLa; assay: Cell cycle arrest in human HeLa cells assessed as accumulation in G1 phase at 3 uM after 36 hrs by PI-staining based flow cytometric analysis (reference value: 47.36%); type: functional; in short: as §2
[9] = test system: HeLa; assay: Cell cycle arrest in human HeLa cells assessed as accumulation in G1 phase after 36 hrs by PI-staining based flow cytometric analysis; type: functional; in short: as §2
[10] = organism: Capra hircus; assay: Inhibition of goat tubulin polymerization at 3 uM after 30 mins by transmission electron microscopic analysis
In short: (§3)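 Microtubule protein from goat brain purified by repeated warm polymerisation and cold depolymerisation cycles with glycerol, ATP and GTP. Tubulin incubated ± compound 30 min at 37 °C in 80 mM PIPES pH 6.9, 1 mM MgCl₂, […], 30% glycerol, 1 mM GTP. Fixed in 0.5% glutaraldehyde, grids stained with uranyl acetate, viewed by TEM at 100 kV.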

[11] = test system: HeLa; assay: Cell cycle arrest in human HeLa cells assessed as accumulation in subG1 phase at 0.375 uM after 36 hrs by PI-staining based flow cytometric analysis (reference value: 0.2%); type: functional; in short: as §2
[12] = test system: HeLa; assay: Induction of apoptosis in human HeLa cells at 1.5 uM after 24 hrs by FITC/AnnexinV-based flow cytometric analysis (reference value: 0.98%); type: functional
[13] = test system: HeLa; assay: Induction of apoptosis in human HeLa cells at 0.375 uM after 24 hrs by FITC/AnnexinV-based flow cytometric analysis (reference value: 0.98%); type: functional
[14] = test system: HeLa; assay: Cell cycle arrest in human HeLa cells assessed as accumulation in G1 phase at 0.375 uM after 36 hrs by PI-staining based flow cytometric analysis (reference value: 47.36%); type: functional; in short: as §2
[15] = organism: Capra hircus; assay: Inhibition of goat tubulin polymerization assessed as club shaped cytoskeleton at 3 uM after 30 mins by transmission electron microscopic analysis; in short: as §3
[16] = test system: HeLa; assay: Induction of apoptosis in human HeLa cells assessed as early apoptotic cells at 0.375 to 3 uM after 24 hrs by FITC/AnnexinV-based flow cytometric analysis (reference value: 0.17%); type: functional
[17] = test system: HeLa; assay: Cell cycle arrest in human HeLa cells assessed as accumulation in subG1 phase at 3 uM after 36 hrs by PI-staining based flow cytometric analysis (reference value: 0.2%); type: functional; in short: as §2
[18] = test system: HeLa; assay: Induction of apoptosis in human HeLa cells assessed as late apoptotic cells at 0.375 to 3 uM after 24 hrs by FITC/AnnexinV-based flow cytometric analysis (reference value: 0.81%); type: functional
[19] = test system: HeLa; assay: Cell cycle arrest in human HeLa cells assessed as decrease in G2 phase after 36 hrs by PI-staining based flow cytometric analysis; type: functional; in short: as §2
[20] = test system: HeLa; assay: Cell cycle arrest in human HeLa cells assessed as decrease in S phase after 36 hrs by PI-staining based flow cytometric analysis; type: functional; in short: as §2
[21] = test system: HeLa; assay: Cell cycle arrest in human HeLa cells assessed as accumulation in subG1 phase at 1.5 uM after 36 hrs by PI-staining based flow cytometric analysis (reference value: 0.2%); type: functional; in short: as §2

| Compound | pIC50 [1] | pIC50 ([2]; hepg2) | pIC50 ([3]; k562) | pIC50 ([4]; hela) | further results |
| --- | --- | --- | --- | --- | --- |
| CC[C@H](C)[C@H](NC(=O)OC1CC(C)(C)N([O])C(C)(C)C1)C(=O)Nc1cc(/C=C\c2cc(OC)c(OC)c(OC)c2)ccc1OC | 5.51 | 5.66 | 4.73 | 5.63 |  |
| COc1ccc(/C=C\c2cc(OC)c(OC)c(OC)c2)cc1NC(=O)[C@H](CCSC)NC(=O)OC1CC(C)(C)N([O])C(C)(C)C1 | 5.77 | 5.69 | 5.38 | 5.94 |  |
| COc1ccc(/C=C\c2cc(OC)c(OC)c(OC)c2)cc1N |  |  |  |  | pIC50 ([1]; Homo sapiens, 24 h): 7.85; pIC50 ([2]; Homo sapiens, HepG2, 24 h): 7.55; pIC50 ([3]; Homo sapiens, K562, 24 h): 6.92; pIC50 ([4]; Homo sapiens, HeLa, 24 h): 6.39 |
| COc1ccc(/C=C\c2cc(OC)c(OC)c(OC)c2)cc1NC(=O)[C@H](C)NC(=O)OC1CC(C)(C)N([O])C(C)(C)C1 | 6.02 | 6.14 | 5.81 | 6.41 |  |
| COc1ccc(/C=C\c2cc(OC)c(OC)c(OC)c2)cc1NC(=O)C1CC(C)(C)N([O])C(C)(C)C1 | 4.37 | 4.29 | 4.77 | 4.23 |  |
| COc1ccc(/C=C\c2cc(OC)c(OC)c(OC)c2)cc1NC(=O)[C@H](Cc1ccccc1)NC(=O)OC1CC(C)(C)N([O])C(C)(C)C1 | 5.20 | 6.55 | 5.24 | 5.08 |  |
| COc1ccc(/C=C\c2cc(OC)c(OC)c(OC)c2)cc1NC(=O)C1CC(C)(C)N([O])C1(C)C (stereo not drawn) | 5.31 | 4.60 | 4.98 | 5.12 |  |
| COc1ccc(/C=C\c2cc(OC)c(OC)c(OC)c2)cc1NC(=O)[C@H](Cc1c[nH]c2ccccc12)NC(=O)OC1CC(C)(C)N([O])C(C)(C)C1 | 5.45 | 5.64 | 6.25 | 5.68 |  |
| COc1ccc(/C=C\c2cc(OC)c(OC)c(OC)c2)cc1NC(=O)CNC(=O)OC1CC(C)(C)N([O])C(C)(C)C1 | 6.41 | 6.01 | 5.96 | 6.39 | Activity [5]: 66.54%; Activity [6]: Dose-dependent effect; Activity [7]: 85.82%; Activity [8]: 96.25%; Activity [9]: Dose-dependent effect; inhibition [10]: Active; Activity [11]: 1.14%; Activity [12]: 55.75%; Activity [13]: 43.99%; Activity [14]: 32.85%; inhibition [15]: Active; Activity [16]: 52.6%; Activity [17]: 32.42%; Activity [18]: 13.96%; Activity [19]: Dose-dependent effect; Activity [20]: Dose-dependent effect; Activity [21]: 16.71% |
| COc1ccc(/C=C\c2cc(OC)c(OC)c(OC)c2)cc1NC(=O)[C@@H](NC(=O)OC1CC(C)(C)N([O])C(C)(C)C1)C(C)C | 6.37 | 5.98 | 4.92 | 6.82 |  |
| COc1ccc(/C=C\c2cc(OC)c(OC)c(OC)c2)cc1NC(=O)[C@@H]1CCCN1C(=O)OC1CC(C)(C)N([O])C(C)(C)C1 | 5.33 | 5.35 | 5.26 | 5.47 |  |
| COc1ccc(/C=C\c2cc(OC)c(OC)c(OC)c2)cc1NC(=O)C1=CC(C)(C)N([O])C(C)(C)C1 | 5.21 | 4.97 | 4.81 | 5.07 |  |
| COc1cc([C@@H]2c3cc4c(cc3[C@@H](O[C@@H]3O[C@@H]5CO[C@@H](C)O[C@H]5[C@H](O)[C@H]3O)[C@H]3COC(=O)[C@H]23)OCO4)cc(OC)c1O [ETOPOSIDE] |  |  |  |  | pIC50 ([1]; Homo sapiens, 24 h): 4.57; pIC50 ([2]; Homo sapiens, HepG2, 24 h): 3.98; pIC50 ([3]; Homo sapiens, K562, 24 h): 5.55; pIC50 ([4]; Homo sapiens, HeLa, 24 h): 4.75 |
| COc1ccc(/C=C\c2cc(OC)c(OC)c(OC)c2)cc1NC(=O)C1=CC(C)(C)N([O])C1(C)C | < 4.00 | 4.41 | < 4.00 | 4.37 |  |

Reference: ChEMBL document CHEMBL2321723, “Synthesis and mechanistic studies of novel spin-labeled combretastatin derivatives as potential antineoplastic agents” (Bioorg Med Chem, 2013)
